# High-throughput results from PubChem.
# PglD inh: C. jejuni PglD acetyltransferase inhibitors, primary screen, biochemical, DTNB colorimetric, single point | UDP-N-acetylbacillosamine N-acetyltransferase PglD (Campylobacter jejuni) | 360,000 compounds, 0.098% hits | AID 602405, 2012 | purified PglD enzyme, DTNB colorimetric CoA detection | inhibition, % at 12.5 µM; in the data active = inhibition above about 16%, passing the limit was not always enough; inconclusive = no clear call, values can overlap the other calls
# PDI turbidity: inhibitors of human PDI, primary screen, biochemical, turbidity, single point, plate reader; PDI insulin aggregation turbidity, A650, 90 min; inhibition, % at 10 µM; 350,000 compounds, 0.052% hits; AID 588391, 2011;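 active = mean inhibition across replicates of 30% or more, whatever share of single replicates reach that level; inconclusive = mean inhibition below 30% while every single replicate reaches 30%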
# Target sequence (P07237 whole entry, looked up): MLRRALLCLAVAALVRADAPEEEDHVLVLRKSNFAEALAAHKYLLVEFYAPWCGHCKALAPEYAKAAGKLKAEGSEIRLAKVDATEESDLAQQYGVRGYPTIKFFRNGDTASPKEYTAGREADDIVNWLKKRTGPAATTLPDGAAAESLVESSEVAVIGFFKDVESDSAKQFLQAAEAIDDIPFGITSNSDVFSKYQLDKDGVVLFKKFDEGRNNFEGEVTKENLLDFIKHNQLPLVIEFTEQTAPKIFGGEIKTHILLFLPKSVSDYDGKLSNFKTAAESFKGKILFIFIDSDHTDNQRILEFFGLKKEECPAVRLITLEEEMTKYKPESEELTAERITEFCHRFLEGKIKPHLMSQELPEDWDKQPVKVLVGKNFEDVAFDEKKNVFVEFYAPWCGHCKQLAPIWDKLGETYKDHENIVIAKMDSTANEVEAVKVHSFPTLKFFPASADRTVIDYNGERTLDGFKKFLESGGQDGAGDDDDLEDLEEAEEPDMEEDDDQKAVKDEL
# VIM-2 inh: VIM-2 metallo-beta-lactamase inhibitors, primary screen, biochemical, epi-absorbance readout, Pseudomonas aeruginosa enzyme; purified VIM-2, nitrocefin hydrolysis, epi-absorbance fluorescence; inhibition, % at 5.6 µM; 290,000 compounds, 0.89% hits; AID 1527, 2009;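 active = inhibition above the mean of all tested compounds plus 3 SD, cutoff set per screening run, cut at about 7.5% in these data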;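 also: red hydrolysis product quenches plate fluorescence so inhibitors raise well fluorescence; 0% = enzyme with DMSO and 100% = DMSO without enzyme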
# PvdQ acylase: P. aeruginosa PvdQ acylase inhibitors, primary screen, biochemical, fluorescence, plate reader and imaging, single point | AID 488965, 2010 | PvdQ acylase [Pseudomonas aeruginosa LESB58] | 340,000 compounds, 0.063% hits | purified PvdQ acylase | inhibition, % at 10 µM; in the data active = inhibition above about 30%, passing the limit was not always enough; inconclusive = no clear call, values can overlap the other calls;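 also: 0% = vehicle neutral wells and 100% = reference inhibitor wells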
# IMP-1 inhibitor: IMP-1 metallo-beta-lactamase inhibitors, primary screen, biochemical, epi-absorbance readout, Pseudomonas aeruginosa enzyme | metallo-beta-lactamase IMP-1 (Pseudomonas aeruginosa) | purified IMP-1, nitrocefin hydrolysis, epi-absorbance fluorescence | inhibition, % at 5.6 µM | 290,000 compounds, 0.45% hits | AID 1556, 2009;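 active = inhibition above the mean plus 3 SD of all compounds in the same screening run, cut at about 4.5% in these data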;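 also: 0% = IMP-1 with DMSO and 100% = DMSO wells lacking enzyme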
#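 Assay system: purified recombinant IMP-1 beta-lactamase. Input: IMP-1 0.2 nM before substrate addition. Buffer or medium: Zinc- and detergent-supplemented HEPES buffer, pH 7.1. Schedule: 25 °C, 15 min preincubation, 25 min reaction. Signal: Epi-absorbance fluorescence, 480 nm excitation, 530 nm emission. Evaluation: percent inhibition from optical density relative to buffer-blank wells.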
# ERp5 inh: inhibitors of ERp5-driven insulin aggregation, primary screen, biochemical, turbidity, absorbance 650 nm, single point; Protein disulfide-isomerase A6 (Homo sapiens), Q15084; 90 min; inhibition, % at 9.99 µM; 350,000 compounds, 0.05% hits; AID 651711, 2012;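 active = mean replicate inhibition above about 25%, with every replicate also reaching it, limit read from the data, passing the limit was not always enough; inconclusive = only one of those two criteria met; inactive = neither criterion met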
# An asterisk follows results filed as active; ? = inconclusive; / = no result given. This is a sample that favours compounds with a hit; in the whole collection about 1% have one here.
SMILES,PglD inh,PDI turbidity,VIM-2 inh,PvdQ acylase,IMP-1 inhibitor,ERp5 inh
O=C(OCCN1C(=O)c2ccccc2C1=O)c1ccco1,-323,0,1,-18,0,/
C[C@H]1CN([C@@H](C)CO)S(=O)(=O)c2ccc(C#CC3CC3)cc2O[C@@H]1CN(C)C(=O)CN(C)C,1,/,/,/,/,0
Cc1cnn(-c2nc(-c3cccs3)cc(C(F)(F)F)n2)c1,-1,-7,8.1*,-11,-1,/
O=C(O)CC/C(=C\c1ccc(N2CCOCC2)c([N+](=O)[O-])c1)c1nc2ccccc2s1,/,16,0,-6,0,2
Cn1c(=O)c2sccc2n2c(CCCC(=O)Nc3ccccc3)nnc12,-2,-3,0,-17,-5,-1
Cc1ccc(-c2nnc3c4ccccc4c(C)nn23)cc1S(=O)(=O)N1CCN(C)CC1,-2,-1,12*,-10,-2,/
O=Cc1cc(N=Nc2ccccc2Cl)ccc1O,/,11,-4,-8,9.7*,?
CCc1cc(=O)oc2cc(C)cc(OCC(=O)NCc3cccnc3)c12,-3,4,6,-8,-4,-2
CCCN(CCC)CCNC(=O)c1cc2c(=O)n(CC)c3ccccc3c2s1,-7,0,10*,-18,-1,0
COc1ccc(-c2oc3cc(O)c(OC)c(O)c3c(=O)c2OC)cc1,-3,/,/,-7,/,5
COc1ccc2c3c([nH]c2c1)[C@H](CO)N(C(=O)CN(C)C)CC31CCN(CC2CCCC2)CC1,/,/,/,/,/,74*
CC(=O)Nc1ccc(NC(=O)CCCSc2nc3ccccc3[nH]2)cc1,4,-4,-3,-2,7.8*,1
COc1ccccc1CN(C)C[C@H]1OCc2cnnn2CCCC(=O)N([C@H](C)CO)C[C@H]1C,4,/,/,/,/,5
CO[C@@H]1CN(C)C(=O)c2ccc(NC(=O)C3CCCC3)cc2OC[C@@H](C)N(C(C)=O)C[C@@H]1C,/,/,/,/,/,0
CCc1cc(=O)oc2c3c(cc(OCC(=O)NCc4cccnc4)c12)OC(C)(C)CC3,-2,/,3,-6,-6,0
CCNc1nc(NCC)nc(OCCOC(C)=O)n1,3,0,2,14,4.9*,-3
NNC(=O)CN1CCCc2ccccc21,/,1,-8,-4,-4,-4
O=C1C=C(c2cc(F)ccc2F)C[C@@H](c2ccc(F)cc2)C1,1,-4,/,64*,/,1
COc1ccccc1-c1ccc(/C=C2/C=C(C)OC2=O)o1,/,7,-1,-17,-1,/
Cc1ccc(S(=O)(=O)NCc2ccc3c(c2)OCO3)cc1C,-5,-7,-2,36*,-1,4
CC(=O)Oc1ccc2c3c(c(=O)oc2c1)CCCC3,-6,10,4,-9,-5,3
COc1ccc(C(=O)N/N=C\c2coc3ccccc3c2=O)cc1,1,-2,-4,-9,-2,-6
O=[N+]([O-])c1ccc(/C=C/C2=NN(c3ccccc3)C(c3ccco3)C2)o1 (stereo unspecified),/,2,5,-8,5.5*,2
CCCNC(=O)C[C@H]1C[C@H]2c3cc(NS(C)(=O)=O)ccc3O[C@H]2[C@@H](CO)O1,0,/,/,/,/,27*
COc1ccc(S(=O)(=O)Nc2ccc3c(c2)C(=O)N([C@H](C)CO)C[C@H](C)[C@H](CN(C)C(=O)NC2CCCCC2)OCCCC[C@H](C)O3)cc1,-5,/,/,/,/,-4
SMILES,PglD inh,PDI turbidity,VIM-2 inh,PvdQ acylase,IMP-1 inhibitor,ERp5 inh
Cn1c(=O)c2sccc2n2c(CCCC(=O)NCc3cccnc3)nnc12,-4,6,11*,9,-3,0
Cc1ccc(-n2ncc(C(=O)O)c2C2CCN(C(=O)OC(C)(C)C)CC2)cc1,-3,3,8.4*,-10,2,/
CC(=O)c1cccc(NC(=O)c2ccc3ccccc3c2)c1,-1,0,-1,-13,-2,1
Cc1ccc(C(=O)CSC2=C(C#N)C(c3ccco3)C3=C(CC(C)(C)CC3=O)N2)cc1 (stereo unspecified),6,-4,2,13,5.5*,/
c1ccc(CSc2ccc3nnc(-c4ccccn4)n3n2)cc1,/,-2,11*,-5,-1,-2
C[C@H]1CN([C@@H](C)CO)C(=O)c2cc(C#CCN(C)C)cnc2O[C@@H]1CN(C)Cc1cccc(F)c1,/,/,/,/,/,10
COC(=O)c1cc(Sc2cccc(Cl)c2Cl)ccn1,/,-4,9.2*,1,-2,1
Cc1cc(=O)oc2cc(OC(C)C(=O)NCCCN3CCCC3=O)c(Cl)cc12 (stereo unspecified),0,1,-3,3,-4,10
Nc1nc(-c2ccc3c(c2)CCCC3)c(CC(=O)O)s1,0,2,3,-12,1,0
COc1ccc(S(=O)(=O)N[C@H]2CC[C@@H](CCNC(=O)CN3CCOCC3)O[C@H]2CO)cc1,-3,/,/,/,/,-3
O=[N+]([O-])c1ccc(O)c(-c2nn[nH]n2)c1,8,-5,-4,3,-1,/
CC(C)(C)c1cc(NC(=O)c2ccco2)no1,4,8,-3,-4,-2,28*
Cc1oc2c(c1C(=O)NCc1cccnc1)C(=O)c1ccccc1C2=O,/,/,9.2*,/,-1,/
CCOC(=O)Oc1c(OC)cc(C(=O)O[C@@H]2C[C@@H]3CN4CCc5c([nH]c6cc(OC)ccc56)[C@H]4C[C@@H]3[C@H](C(=O)OC)[C@H]2OC)cc1OC,1,35*,/,1,/,?
CCOC(=O)C1CCN(c2ccc([N+](=O)[O-])cc2)CC1,/,12,-3,37*,-5,3
Cc1ccc(-c2nn(C)c(=O)c3ccccc23)cc1CN1CCCCC1,/,-6,9.2*,-21,-4,0
NC(=O)c1cc(-c2csc(NCCc3ccccc3)n2)ccc1O,1,-5,0,-20,5.0*,1
O=C(O)CC/C(=C\c1ccc2c(c1)OCO2)c1nc2ccccc2s1,-5,-3,11*,16,-4,4
CN1CCN(C2=Nc3c(Cl)cc(Cl)c4cccc2c34)CC1,-4,-1,7.7*,1,0,9
CC(Oc1ccc2c(-c3ccccc3)cc(=O)oc2c1)C(=O)NCCN1CCOCC1 (stereo unspecified),-5,-8,0,-9,-3,7
